Laboratory results published in ChEMBL document CHEMBL5108077, “Discovery of N-β-l-Fucosyl Amides as High-Affinity Ligands for the Pseudomonas aeruginosa Lectin LecB” (J Med Chem, 2022).

Key:
Pseudomonas aeruginosa [1] = experiment: Binding affinity to Pseudomonas aeruginosa PA-IIL assessed as change in enthalpy by isothermal titration calorimetry
Procedure, shortened: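 Recombinant PAO1 LecB expressed in E. coli BL21(DE3), in TBS/Ca²⁺ pH 7.4. Ligand (500–1500 μM) titrated into 100 μM LecB at 25 °C with stirring: 19–39 injections, 240 s apart. First injection discarded. One-site binding model fit. Means from three independent titrations.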

Pseudomonas aeruginosa [2] = experiment: Binding affinity to Pseudomonas aeruginosa PA-IIL assessed as change in entropy by isothermal titration calorimetry

**Q.** For C[C@@H]1O[C@H](O)[C@@H](O)[C@H](O)[C@@H]1O, which deltaH (Pseudomonas aeruginosa [1]) is on record?
**A.** -7.46 kcal/mol

**Q.** What about the TdeltaS (Pseudomonas aeruginosa [2]) of the same compound?
**A.** 0.0717 kcal/mol
